Compound activity deposited in PubChem BioAssay by several laboratories.
PfG6PD inh: PfG6PD (Plasmodium falciparum) enzyme inhibition | inhibition, % at 20 µM | PfGluPho enzyme, NADPH resazurin-diaphorase fluorescence | 350,000 compounds, 0.78% hits;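 active = inhibition reaching at least a set limit at 20 µM in the primary screen, cut at about 59% in these data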;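 also: 0% = DMSO wells with substrate and 100% = DMSO wells lacking glucose-6-phosphate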
B2AR ag: human beta-2 adrenergic receptor agonism by FAP. 340,000 compounds, 0.43% hits. Am2.2-beta2AR cells, FAP receptor internalization, flow cytometry. AID 504454. P07550. response, % (concentration not given with the values);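 active = response above a set limit, near 3 SD of response in nonfluorescent compounds, cut at about 42% in these data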
Target sequence (P07550 whole entry, looked up): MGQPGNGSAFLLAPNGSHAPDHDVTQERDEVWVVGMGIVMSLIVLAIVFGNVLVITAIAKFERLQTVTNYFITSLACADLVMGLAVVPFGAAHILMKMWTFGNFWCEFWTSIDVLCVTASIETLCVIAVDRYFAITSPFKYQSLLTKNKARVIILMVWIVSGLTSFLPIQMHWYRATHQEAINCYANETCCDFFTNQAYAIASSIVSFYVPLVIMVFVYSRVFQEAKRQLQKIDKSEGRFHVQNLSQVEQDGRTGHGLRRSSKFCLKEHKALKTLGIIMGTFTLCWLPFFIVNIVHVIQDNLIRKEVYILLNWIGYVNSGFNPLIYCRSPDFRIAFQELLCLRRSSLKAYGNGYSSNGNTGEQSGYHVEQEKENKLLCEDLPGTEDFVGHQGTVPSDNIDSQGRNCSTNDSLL
HKDC1 inh: blocks human hexokinase HKDC1 activity | recombinant HKDC1, G6PDH/diaphorase resazurin coupled fluorescence | inhibition, % at 20 µM | 340,000 compounds, 0.16% hits | Q2TB90;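 active = inhibition above about 35% when tested at 20 µM, limit read from the data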;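 also: plate controls were DMSO wells with enzyme for no effect and DMSO wells lacking enzyme for full effect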
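Material – in-house recombinant HK5 (HKDC1) enzyme · Quantity – HKDC1 at 5 µg/mL · Buffer or medium – pH 8.0 Tris buffer with 10 mM MgCl2 · Reagent – glucose with 1 mM ATP · Dosing – single 20 µM dose · Times – reaction time 90 min, room temperature, protected from light · Technique – resorufin fluorescence at 613 nm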
Cardio protect: myocardial damage modulation in H9c2 cells; 360,000 compounds, 0.63% hits; protection from H2O2 cell death, % at 20 µM; H9c2 cardiomyocytes, H2O2 injury protection, ATPLite, 2 h; AID 588492;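 active = compounds giving at least 50% protection of heart cells from peroxide-induced death in the single-dose screen, raw or plate-pattern-corrected value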;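 also: 0% = DMSO wells with peroxide and 100% = DMSO wells without peroxide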
aDG glyco up: alpha-DG glycosylation activation; AID 624168; activation, % at 10 µM; Pro5-aDG cells, alpha-DG glycosylation AlphaScreen (IIH6); 0% Pro5, 100% B10-LARGE cell signal; 360,000 compounds, 0.22% hits;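 active = activation of at least 8% versus controls, or a plate z-score of at least 8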;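 also: Pro5 are CHO cells carrying HIG-tagged alpha-DG that lacks glycosylation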
UCH37 DUB inh: human UCH37 deubiquitinating enzyme inhibition | Q9Y5K5 | purified proteasome/UCH37, Ub-AMC cleavage fluorescence | inhibition, % (test concentration not listed) | 330,000 compounds, 0.33% hits;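 active = mean inhibition over replicate wells above about 20%, limit read from the data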;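 also: 0% = compound-free wells with enzyme and 100% = wells lacking proteasome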
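system = Proteasome-associated human UCH37 deubiquitinase | amount = 0.15 nM proteasome as dispensed | medium = pH 7.4 Tris-HCl (50 mM) with ovalbumin, ATP-MgCl2, DTT | incubation = 30 min preincubation with enzyme, 25 min cleavage at room temperature | detection = AMC fluorescence 355/460 nm | read-out basis = percent inhibition | controls = no-proteasome and no-compound wells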
HKDC1 act conf: HKDC1 (human) activation, single-dose confirmed | recombinant HKDC1, G6PDH/diaphorase resazurin fluorescence; active compounds read low | AID 504708 | shares compounds with HKDC1 inh | 740 compounds, 14% hits | inhibition, % at 20 µM;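 active = inhibition at or below a set negative limit, negative inhibition meaning the enzyme was activated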
* = called active by the depositor; nt = no result given. Only some compounds are listed: those with a hit (about 2.1% of all), similar ones and a draw of the others.

SMILES	PfG6PD inh	B2AR ag	HKDC1 inh	Cardio protect	aDG glyco up	UCH37 DUB inh	HKDC1 act conf
C(=NNc1ncnc2ccccc12)c1ccccc1	nt	nt	nt	nt	nt	12	nt
N#CC(C#N)=C1SC(=Nc2ccccc2)C(=Nc2ccccc2)N1c1ccccc1	29	-5	-86	-17	2	nt	-32
Cc1cccc(NC(=O)c2sc3nc(-c4ccc(F)cc4)cn3c2C)n1	23	4	-7	2	1	-87	nt
COc1ccc2[nH]c3c4c(ccc3c2c1)C(=O)C=CC4=O	90*	61*	51*	-18	0	-10	33
Cc1c(NC(=S)NN=C/C=C/c2ccc([N+](=O)[O-])cc2)c(=O)n(-c2ccccc2)n1C	nt	nt	nt	nt	nt	8	nt
CC(=O)n1cc(N(C(=O)CCl)c2ccc(Cl)cc2)c2ccccc21	-1	46*	58*	-9	0	4	33
CN1C[C@@H](c2ccc(Cl)c(Cl)c2)[C@@]2(COc3ccccc3C2=O)[C@@]12C(=O)Nc1ccccc12	nt	nt	nt	nt	nt	2	nt
NNc1ncnc2sc3c(c12)CCC3	2	-1	-102	14	0	4	-5
CC(=O)Nc1sc(NN=Cc2ccccc2)nc1-c1ccc(C)cc1	nt	nt	nt	nt	nt	-4	nt
Cc1cc(C)n(CCC(=O)N/N=C/c2ccc(O)cc2O)n1	-18	7	-42	55*	0	nt	-36
CCN1C(=O)CSC1=NS(=O)(=O)c1ccccc1	nt	nt	nt	nt	nt	4	nt
Cc1ccc(OCCSc2nnc(-c3cccs3)n2C)cc1	12	-15	0	-2	0	0	nt
COc1cc(-c2csc(C)n2)ccc1O	-10	-1	7	-1	0	5	nt
NC(Cc1ccc([N+](=O)[O-])cc1)=NOC(=O)COc1ccccc1Cl	nt	nt	nt	nt	nt	0	nt
Cc1cc(C2=NNC(=Nc3ccc(S(=O)(=O)N4CCOCC4)cc3)SC2)c(C)n1C	54	-1	-73	-3	0	5	-47*
COc1ccc2c(c1)C(=NNC(=O)c1ccccn1)c1cc(OC)ccc1-2	17	43*	42*	-9	-1	6	-13
COc1ccc(NC(=O)CCCNC(=O)Cn2cnc3sc(C)c(C)c3c2=O)c(OC)c1	-3	-2	4	0	0	1	nt
CC(C)(C)n1[nH]c2c3c(ccc2c1=O)C(=O)c1ccccc1C3=O	29	3	42*	-6	4	2	12
CCc1ccc(S(=O)(=O)NCCc2cn3ccccc3n2)s1	9	-3	39*	-2	0	2	8
CCOC(=O)c1c(-c2ccc(F)cc2)csc1N=CN(C)C	nt	nt	nt	nt	nt	6	nt
FC(F)(F)c1ccccc1NC(=S)NN=C1CCCCCC1	-8	nt	-38	nt	nt	2	-30
Cc1ccc(NC(=O)CCC(=O)NN=Cc2ccc(O)cc2O)cc1	nt	nt	nt	nt	nt	-8	nt
CC(Cc1ccccc1)=NNC(=O)c1cccnc1	nt	nt	nt	nt	nt	0	nt
Cc1ccc(NC(=O)CN2C(=O)S/C(=C\c3ccc(-c4cccc(C(=O)O)c4C)o3)C2=O)cc1C	-13	3	33	-3	0	-24	-26
CCOC(=O)c1ccc(N=C2C(=S)N(c3ccc(C(=O)OCC)cc3)C(=N)N2/N=C/c2ccccc2)cc1	29	18	-136	1	0	nt	-34
SMILES	PfG6PD inh	B2AR ag	HKDC1 inh	Cardio protect	aDG glyco up	UCH37 DUB inh	HKDC1 act conf
N#CC1(NC(=O)COC(=O)c2ccccc2[N+](=O)[O-])CCCCC1	12	-6	-3	-2	0	3	nt
COc1ccccc1C=NN(C(C)=O)c1nc(-c2ccc(F)cc2)cs1	nt	nt	nt	nt	nt	7	nt
ON=C1CC(O)Cc2nonc21 (stereo not given)	nt	nt	nt	nt	nt	0	nt
COc1cccc(C=NNC(=O)CNC(=O)/C=C\c2ccccc2)c1O	nt	nt	nt	nt	nt	5	nt
CN(C)c1ccc(NC(=O)c2cn(-c3ccccc3)nc2-c2cccs2)cc1	15	-1	5	2	0	-1	nt
O=S(=O)(/N=C/c1c(O)ccc2ccccc12)c1ccccc1	29	-2	44*	8	0	nt	20
Cc1onc(-c2ccccc2)c1C(=O)NNC(=S)NC(=O)/C=C/c1cccs1	-44	-5	-57	22	0	nt	-23
COc1cc(NC(=O)c2cnc(N)s2)cc(C(=O)Nc2cccc(C(F)(F)F)c2)c1	35	nt	59*	34	0	4	41
NCC(O)c1ccc(O)c(O)c1 (stereo not given)	-7	nt	7	14	0	6	nt
O=C(NN=Cc1coc2ccccc2c1=O)c1cc2ccccc2o1	nt	nt	nt	nt	nt	-43	nt
NC(=S)Nc1cc(Cl)cc(Cl)c1	20	8	-6	1	0	1	nt
CC(=NN=C(N)SC1CC(=O)N(c2ccccc2)C1=O)c1cccs1 (stereo not given)	nt	nt	nt	nt	nt	8	nt
NC(CSC(c1ccccc1)(c1ccccc1)c1cccc2ccccc12)C(=O)O (stereo not given)	49	4	35*	-9	0	nt	3
CCNc1nc(NC(C)C)nc(NS(=O)(=O)c2ccc(N)cc2)n1	-10	9	-7	1	0	2	nt
Cc1cccc(N=C2NN=C(c3ccc4c(c3)OCCO4)CS2)c1	12	9	-62	-16	0	3	-19
O=C(NNC(=O)c1cccnc1)NC1CCCCC1	-1	-3	-60	1	0	0	-25
CN1CCN(CCC(=O)NN=C/C=C2\N(C)c3ccccc3C2(C)C)CC1	nt	nt	nt	nt	nt	7	nt
O=S(=O)(O)c1cc(O)c2ccc(Nc3ccccc3)cc2c1	15	-5	50*	0	0	-32	16
Cc1cc(C)c(S(=O)(=O)/N=C2\C=C(Nc3ccc(C(=O)O)cc3)C(=O)c3ccccc32)c(C)c1	57	14	41*	-19	1	nt	40
CC(=O)C1=C(c2ccccc2)N(C(C)=O)n2c(C)nnc2S1	-3	12	-315	-8	1	4	-125*
CCc1ccc(C2=NNC(=Nc3cccc(S(=O)(=O)N(C)C)c3)SC2)cc1	0	1	-177	-7	1	5	-141*
